Published values pooled from the literature.
Lines come from different studies, so protocols differ. pEC50, pIC50, pKd, pKi: −log10 of the molar value.
Cnr1: Cannabinoid receptor 1 (Cnr1, Rattus norvegicus, UniProt P20272)
Antigen peptide transporter 1/Antigen peptide transporter 2: Antigen peptide transporter 1/Antigen peptide transporter 2 (Homo sapiens, UniProt Q03518+Q03519)
CP: CP (Tobacco mosaic virus, UniProt P69687)

`CCCCCn1c2ccccc2c2cc(C(=O)NCC3CCN(CC(=O)NC(C)(C)C)CC3)ccc21` has a pKi of < 5.30 (Cnr1; ligand displacement; radioligand).
`CCCCCn1c2ccccc2c2cc(CN3CCCCC3)ccc21` has a pKi of ~7.00 (Cnr1; ligand displacement; radioligand; cell membranes).
For `CC[C@H](C)[C@H](NC(=O)[C@H](CCCNC(=N)N)NC(=O)[C@H](C)N)C(=O)N[C@@H](CC(=O)O)C(=O)N[C@@H](CCCCN)C(=O)N1CCC[C@H]1C(=O)N[C@H](C(=O)N[C@@H](CC(C)C)C(=O)N[C@@H](C)C(=O)O)[C@@H](C)CC`, the pIC50 was 6.30 (Antigen peptide transporter 1/Antigen peptide transporter 2; ligand displacement).
The pKd of `CNCC(=O)N[C@@H](CO)C(=O)N[C@H]1[C@H](O)[C@@H](O)[C@H](n2ccc(N)nc2=O)O[C@@H]1C(N)=O` is reported as 5.04 (CP; binding; MST).
`CC(C)C[C@H](NC(=O)[C@H](CCC(=O)O)NC(=O)[C@@H](NC(=O)[C@H](CO)NC(=O)[C@H](CCCCN)NC(=O)[C@H](CCC(N)=O)NC(=O)[C@H](Cc1ccc(O)cc1)NC(=O)[C@H](CCCNC(=N)N)NC(=O)[C@H](CCCNC(=N)N)NC(=O)[C@H](C)N)[C@@H](C)O)C(=O)N[C@@H](C)C(=O)O` has a pIC50 of 5.59 (Antigen peptide transporter 1/Antigen peptide transporter 2; ligand displacement).
`NC(=O)c1ncn([C@@H]2O[C@H](CO)[C@@H](O)[C@H]2O)n1` gave a pKd of 3.92 (CP; binding; MST).
`C[C@H](N)C(=O)N[C@@H](CCCNC(=N)N)C(=O)N[C@@H](C)C(=O)N[C@@H](C)C(=O)N[C@@H](C)C(=O)N[C@@H](C)C(=O)N[C@@H](C)C(=O)N[C@@H](C)C(=O)N[C@@H](CCCCN)C(=O)O` gave a pIC50 of 5.15 (Antigen peptide transporter 1/Antigen peptide transporter 2; ligand displacement).
For `COc1c(-c2ccccc2)oc2c(ccc3occc32)c1=O`, the pIC50 was < 4.00 (Cyclin-dependent kinase 7, with cyclin H (CDK7, Homo sapiens, UniProt P50613); enzyme activity; inhibitor; ADP detection).
`C/C(N)=N\C(=N/S(=O)(=O)c1ccc(C(F)(F)F)cc1)N1C[C@H](c2ccccc2)C(c2ccc(Cl)cc2)=N1` has a pKi of 8.10 (Cnr1; ligand displacement; radioligand; cell membranes).
With `COc1ccc2cccc(C(CO)CNC(=O)CF)c2c1` (stereo not shown) the pEC50 was 8.57 (Melatonin receptor type 1B (MTNR1B, Homo sapiens, UniProt P49286); β-arrestin recruitment; agonist).
The pIC50 of `C[C@H](NC(=O)[C@H](CCC(=O)O)NC(=O)[C@@H](NC(=O)[C@H](CO)NC(=O)[C@H](CCCCN)NC(=O)[C@H](CCC(N)=O)NC(=O)[C@H](Cc1ccc(O)cc1)NC(=O)[C@H](CCCNC(=N)N)NC(=O)[C@@H](N)CCCNC(=N)N)[C@@H](C)O)C(=O)O` is reported as 6.15 (Antigen peptide transporter 1/Antigen peptide transporter 2; ligand displacement).
`O=C(/C=C/c1cccc(S(=O)(=O)Nc2ccccc2)c1)NO` gave a pKd of 6.28 (Protein deacetylase HDAC6 (HDAC6, Homo sapiens, UniProt Q9UBN7); cell-free assay).
`CC[C@H](C)[C@H](NC(=O)[C@H](CC(C)C)NC(=O)[C@@H](N)CO)C(=O)NCC(=O)N[C@@H](CCCCN)C(=O)N[C@H](C(N)=O)C(C)C` gave a pEC50 of 4.55 (Proteinase-activated receptor 2 (F2RL1, Homo sapiens, UniProt P55085); calcium signal; agonist).
